Experimental data published in ChEMBL document CHEMBL2434944, “Novel acetamidothiazole derivatives: synthesis and in vitro anticancer evaluation” (Eur J Med Chem, 2013).

What was measured:
MDA-MB-468 = assay: Growth inhibition of human MDA-MB-468 cells assessed as cell growth at 10^-5 M after 48 hrs by sulforhodamine B assay relative to control; type: functional; details: MDA-MB-468, 48 h, read-out: Activity
Outline: (§1)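 NCI-60 single-dose screen at 10^-5 M. Cells grown in RPMI 1640 with 5% FBS and 2 mM L-glutamine, plated at 5,000–40,000 cells/well according to doubling time, and preincubated 24 h at 37°C, 5% CO2. Compound dissolved in DMSO and added. Exposure 48 h. Adherent cells fixed with cold TCA (10% final), suspension cells with 16% final TCA. Read-out is 0.4% SRB staining, dye solubilised in 10 mM Tris, absorbance at 515 nm. Percent growth is calculated against the time-zero plate and untreated control.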

HOP-62 = assay: Growth inhibition of human HOP62 cells assessed as cell growth at 10^-5 M after 48 hrs by sulforhodamine B assay relative to control; type: functional; details: HOP-62, 48 h, read-out: Activity; outline: as §1
UACC-257 = assay: Growth inhibition of human UACC257 cells assessed as cell growth at 10^-5 M after 48 hrs by sulforhodamine B assay relative to control; type: functional; details: UACC-257, 48 h, read-out: Activity
Outline: (§2)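 NCI-60 single-dose screen, 10^-5 M final. Cells grown in RPMI 1640 with 5% FBS and 2 mM L-glutamine, seeded at 5,000–40,000 cells/well by doubling time. Preincubated 24 h at 37°C, 5% CO2. Compound in DMSO, diluted in medium with gentamicin, then 48 h exposure. Fixed with cold TCA, SRB stained, A515 read. Percent growth vs untreated control, time-zero plate corrected.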

[1] = target: Proto-oncogene tyrosine-protein kinase Src (Homo sapiens, UniProt P12931); assay: Inhibition of human SRC
Proto-oncogene tyrosine-protein kinase Src, sequence (P12931 2-536 limits assumed): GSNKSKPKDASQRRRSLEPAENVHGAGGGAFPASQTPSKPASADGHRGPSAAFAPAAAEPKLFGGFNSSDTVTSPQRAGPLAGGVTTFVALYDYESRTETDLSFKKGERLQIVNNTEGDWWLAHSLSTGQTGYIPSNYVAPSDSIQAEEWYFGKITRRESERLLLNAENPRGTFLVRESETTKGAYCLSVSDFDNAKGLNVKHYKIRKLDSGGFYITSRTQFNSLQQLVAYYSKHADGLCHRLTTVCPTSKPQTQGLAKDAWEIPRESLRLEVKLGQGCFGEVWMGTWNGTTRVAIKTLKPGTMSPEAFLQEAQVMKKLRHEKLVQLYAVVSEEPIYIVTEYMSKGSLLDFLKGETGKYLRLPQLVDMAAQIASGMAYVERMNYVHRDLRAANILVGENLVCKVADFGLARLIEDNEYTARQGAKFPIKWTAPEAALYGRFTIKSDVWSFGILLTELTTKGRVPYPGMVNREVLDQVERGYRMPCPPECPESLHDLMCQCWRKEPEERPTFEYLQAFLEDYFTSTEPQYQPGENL

ACHN = assay: Growth inhibition of human ACHN cells assessed as cell growth at 10^-5 M after 48 hrs by sulforhodamine B assay relative to control; type: functional; details: read-out: Activity; outline: as §1
Thymidylate synthase = Thymidylate synthase (Homo sapiens, UniProt P04818); assay: Inhibition of human thymidylate synthase
Thymidylate synthase, sequence (P04818 whole entry): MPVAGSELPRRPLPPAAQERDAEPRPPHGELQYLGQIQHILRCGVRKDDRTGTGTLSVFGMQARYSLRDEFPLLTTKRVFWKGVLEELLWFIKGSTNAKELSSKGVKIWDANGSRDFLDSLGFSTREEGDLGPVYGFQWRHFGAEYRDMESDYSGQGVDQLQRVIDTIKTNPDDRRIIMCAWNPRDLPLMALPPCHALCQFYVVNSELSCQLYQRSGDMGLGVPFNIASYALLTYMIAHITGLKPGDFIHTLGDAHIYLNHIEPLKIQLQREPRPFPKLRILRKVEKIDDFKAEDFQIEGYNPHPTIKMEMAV

SNB-75 = assay: Growth inhibition of human SNB75 cells assessed as cell growth at 10^-5 M after 48 hrs by sulforhodamine B assay relative to control; type: functional; details: SNB-75, 48 h, read-out: Activity; outline: as §1
SW-620 = assay: Growth inhibition of human SW620 cells assessed as cell growth at 10^-5 M after 48 hrs by sulforhodamine B assay relative to control; type: functional; details: SW-620, 48 h, read-out: Activity; outline: as §2
MCF7 = assay: Growth inhibition of human MCF7 cells assessed as cell growth at 10^-5 M after 48 hrs by sulforhodamine B assay relative to control; type: functional; details: MCF7, 48 h, read-out: Activity; outline: as §1
NCI-H322M = assay: Growth inhibition of human NCI-H322M cells assessed as cell growth at 10^-5 M after 48 hrs by sulforhodamine B assay relative to control; type: functional; details: read-out: Activity; outline: as §1
NCI-H23 = assay: Growth inhibition of human NCI-H23 cells assessed as cell growth at 10^-5 M after 48 hrs by sulforhodamine B assay relative to control; type: functional; details: NCI-H23, 48 h, read-out: Activity; outline: as §1
MOLT-4 = assay: Growth inhibition of human MOLT4 cells assessed as cell growth at 10^-5 M after 48 hrs by sulforhodamine B assay relative to control; type: functional; details: MOLT-4, 48 h, read-out: Activity; outline: as §1
CAKI-1 = assay: Growth inhibition of human CAKI-1 cells assessed as cell growth at 10^-5 M after 48 hrs by sulforhodamine B assay relative to control; type: functional; details: CAKI-1, 48 h, read-out: Activity; outline: as §1
MDA-MB-435 = assay: Growth inhibition of human MDA-MB-435 cells assessed as cell growth at 10^-5 M after 48 hrs by sulforhodamine B assay relative to control; type: functional; details: MDA-MB-435, 48 h, read-out: Activity; outline: as §1
OVCAR-5 = assay: Growth inhibition of human OVCAR5 cells assessed as cell growth at 10^-5 M after 48 hrs by sulforhodamine B assay relative to control; type: functional; details: OVCAR-5, 48 h, read-out: Activity; outline: as §1
[2] = Growth inhibition of human HCC2998 cells assessed as cell growth at 10^-5 M after 48 hrs by sulforhodamine B assay relative to control; type: functional; details: HCC 2998, 48 h, read-out: Activity; outline: as §1
UO-31 = assay: Growth inhibition of human UO31 cells assessed as cell growth at 10^-5 M after 48 hrs by sulforhodamine B assay relative to control; type: functional; details: UO-31, 48 h, read-out: Activity; outline: as §2
OVCAR-4 = assay: Growth inhibition of human OVCAR4 cells assessed as cell growth at 10^-5 M after 48 hrs by sulforhodamine B assay relative to control; type: functional; details: OVCAR-4, 48 h, read-out: Activity; outline: as §1
K562 = assay: Growth inhibition of human K562 cells assessed as cell growth at 10^-5 M after 48 hrs by sulforhodamine B assay relative to control; type: functional; details: K562, 48 h, read-out: Activity; outline: as §1
Malme-3M = assay: Growth inhibition of human MALME-3M cells assessed as cell growth at 10^-5 M after 48 hrs by sulforhodamine B assay relative to control; type: functional; details: read-out: Activity; outline: as §1
TK-10 = assay: Growth inhibition of human TK10 cells assessed as cell growth at 10^-5 M after 48 hrs by sulforhodamine B assay relative to control; type: functional; details: TK-10, 48 h, read-out: Activity; outline: as §2
HT-29 = assay: Growth inhibition of human HT-29 cells assessed as cell growth at 10^-5 M after 48 hrs by sulforhodamine B assay relative to control; type: functional; details: HT-29, 48 h, read-out: Activity; outline: as §1
[3] = target: Mitogen-activated protein kinase 1 (Homo sapiens, UniProt P28482); assay: Inhibition of human MAPK1
Mitogen-activated protein kinase 1, sequence (P28482 whole entry): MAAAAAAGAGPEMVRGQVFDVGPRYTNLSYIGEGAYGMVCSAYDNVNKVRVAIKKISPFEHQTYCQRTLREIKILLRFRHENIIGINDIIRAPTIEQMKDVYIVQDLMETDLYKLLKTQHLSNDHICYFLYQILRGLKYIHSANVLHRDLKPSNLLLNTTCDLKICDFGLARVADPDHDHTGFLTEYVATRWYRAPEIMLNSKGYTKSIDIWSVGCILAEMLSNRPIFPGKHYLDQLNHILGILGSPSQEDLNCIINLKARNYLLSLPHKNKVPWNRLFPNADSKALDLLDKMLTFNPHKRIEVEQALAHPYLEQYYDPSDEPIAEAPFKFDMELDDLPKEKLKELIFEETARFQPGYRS

Vitamin D3 receptor = target: T1, Vitamin D3 receptor (Homo sapiens, UniProt P11473); assay: Inhibition of human vitamin D3 receptor
T1 sequence (P11473 whole entry): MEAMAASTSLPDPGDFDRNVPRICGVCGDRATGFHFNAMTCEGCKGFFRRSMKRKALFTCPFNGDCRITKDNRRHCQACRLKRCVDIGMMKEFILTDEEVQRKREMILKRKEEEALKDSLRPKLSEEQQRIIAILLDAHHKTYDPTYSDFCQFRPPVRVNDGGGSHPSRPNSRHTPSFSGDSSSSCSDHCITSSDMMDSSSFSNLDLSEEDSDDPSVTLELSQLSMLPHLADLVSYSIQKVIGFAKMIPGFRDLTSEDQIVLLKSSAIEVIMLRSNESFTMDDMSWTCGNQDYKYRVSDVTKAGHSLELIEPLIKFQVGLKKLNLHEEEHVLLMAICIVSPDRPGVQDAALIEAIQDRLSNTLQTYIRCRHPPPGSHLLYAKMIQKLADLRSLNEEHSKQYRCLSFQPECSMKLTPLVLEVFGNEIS

SF-268 = assay: Growth inhibition of human SF268 cells assessed as cell growth at 10^-5 M after 48 hrs by sulforhodamine B assay relative to control; type: functional; details: SF-268, 48 h, read-out: Activity; outline: as §1
SN12C = assay: Growth inhibition of human SN12C cells assessed as cell growth at 10^-5 M after 48 hrs by sulforhodamine B assay relative to control; type: functional; details: read-out: Activity; outline: as §1

Structure (SMILES) | growth at 10 µM (MDA-MB-468) | growth at 10 µM (HOP-62) | growth at 10 µM (UACC-257) | Ki [1] | growth at 10 µM (ACHN) | Ki (Thymidylate synthase) | growth at 10 µM (SNB-75) | growth at 10 µM (SW-620) | growth at 10 µM (MCF7) | growth at 10 µM (NCI-H322M) | growth at 10 µM (NCI-H23) | growth at 10 µM (MOLT-4) | growth at 10 µM (CAKI-1) | growth at 10 µM (MDA-MB-435) | growth at 10 µM (OVCAR-5) | growth at 10 µM [2] | growth at 10 µM (UO-31) | growth at 10 µM (OVCAR-4) | growth at 10 µM (K562) | growth at 10 µM (Malme-3M) | other results
CN1CCN(C(=O)Cn2c(-c3ccccc3)csc2=N)CC1 | 97.6% | 88.9% | 106% | 7.91 µM | 81.2% | 1.14 µM | 56.5% | 96.1% | 81.4% | 90.2% | 90% | 95.2% | 70.4% | 104% | 110% | 101% | 78.8% | 88.4% | 98.2% | 89.1% | growth at 10 µM (TK-10): 140%; growth at 10 µM (HT-29): 83.8%; Ki [3]: 4.89 µM; Ki (Vitamin D3 receptor): 28.3 µM; growth at 10 µM (SF-268): 96.2%; growth at 10 µM (SN12C): 85.2%
CN1CCN(C(=O)Cn2c(-c3ccc(Cl)cc3)csc2=N)CC1 | 96.8% | 101% | 104% | 3.23 µM | 98.6% | 0.34 µM | 79.5% | 102% | 92.2% | 95.9% | 100% | 75.1% | 85.9% | 92.2% | 96.4% | 97.5% | 89.2% | 90.5% | 73.1% | 99.6% | growth at 10 µM (TK-10): 85.7%; growth at 10 µM (HT-29): 96%; Ki [3]: 8.84 µM; Ki (Vitamin D3 receptor): 3.66 µM; growth at 10 µM (SF-268): 98.4%; growth at 10 µM (SN12C): 92.8%
N=c1scc(-c2ccc(Cl)cc2)n1CC(=O)N1CCOCC1 | 95.5% | 98.5% | 94.7% | 16.7 µM | 99.4% | 3.73 µM | 75.3% | 103% | 86.8% | 104% | 95.6% | 69.2% | 84.4% | 84.6% | 113% | 99.9% | 86.1% | 82.2% | 70.9% | 105% | growth at 10 µM (TK-10): 85.9%; growth at 10 µM (HT-29): 94.2%; Ki [3]: 9.18 µM; Ki (Vitamin D3 receptor): 4.13 µM; growth at 10 µM (SF-268): 102%; growth at 10 µM (SN12C): 86.9%
CC(=O)N1CCN(C(=O)Cn2c(-c3ccc(C)cc3)csc2=N)CC1 | 94.3% | 101% | 102% | 15.3 µM | 92.8% | 3.65 µM | 82.3% | 97.6% | 88.9% | 108% | 95.7% | 73% | 81.5% | 80.6% | 122% | 101% | 83.1% | 97% | 84.3% | 121% | growth at 10 µM (TK-10): 121%; growth at 10 µM (HT-29): 105%; Ki [3]: 2.23 µM; Ki (Vitamin D3 receptor): 2.84 µM; growth at 10 µM (SF-268): 101%; growth at 10 µM (SN12C): 87.4%
N=c1scc(-c2ccc(Cl)cc2)n1CC(=O)N1CCN(c2ccccc2)CC1 | 89.8% | 109% | 105% | 1.9 µM | 96.1% | 5.09 µM | 78.4% | 104% | 90.8% | 99.8% | 98.3% | 87% | 93.3% | 92.2% | 93.8% | 95.6% | 91% | 86.4% | 84.8% | 107% | growth at 10 µM (TK-10): 87.2%; growth at 10 µM (HT-29): 92.9%; Ki [3]: 0.501 µM; Ki (Vitamin D3 receptor): 3.07 µM; growth at 10 µM (SF-268): 105%; growth at 10 µM (SN12C): 99.8%
